Legend:
[1] = target: Voltage-gated inwardly rectifying potassium channel KCNH2 (Homo sapiens, UniProt Q12809); assay: Inhibition of human ERG at 25 uM
[2] = target: Phosphatidylinositol 4,5-bisphosphate 3-kinase catalytic subunit beta isoform (Homo sapiens, UniProt P42338); assay: Inhibition of PI3K p110beta in human PC-3 cells assessed as reduction in AKT phosphorylation at S473 residue measured after 2 hrs by TR-FRET analysis; type: cell-based
In short: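 PC3 cells quiesced 2 h at 37 °C/5% CO2 in DMEM with 0.1% FBS/1% PSG, then plated at 25 000 cells/well onto prespotted compound dilutions and incubated 2 h. Lysates were read for Akt and phospho-Akt S473 by TR-FRET (Eu-cryptate Akt donor, d2 phospho-Akt acceptor). Data normalized to 1 μM wortmannin and DMSO controls; four-parameter fit; triplicate; geometric mean.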

Rattus norvegicus [3] = assay: Antiarthritic activity in Lewis rat model of Freund's incomplete adjuvant-induced arthritis assessed as inhibition of […] bone formation at 0.3 to 3 mg/kg, po bid administered for 7 days at 12 hrs interval starting from day 10 to day 16 post-immunization by microscopic analysis relative to control; type: functional; set-up: scale not given: the % may be the effect or the level left; details: dose 0.3-3 mg/kg, time 7 day
In short: (§1)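 Female Lewis rats with established collagen-induced arthritis dosed orally twice daily for 7 days at 0.3, 1 and 3 mg/kg, starting day 10 after second collagen immunization. Joint histopathology scored for pannus formation, cartilage damage, bone resorption and periosteal bone formation; ED50 derived. n = 8/treatment group, n = 4 normal controls.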

[4] = Volume of distribution at steady state in rat at 1 mg/kg, iv; type: ADME, organism-based; details: in vivo, read-out: Vdss
In short: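 Rats and dog received 1 mg/kg intravenously, formulated in 12% w/v Captisol in water. Volume of distribution was taken at steady state from the iv plasma profile. Three animals per dosing route.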

[5] = target: Phosphatidylinositol 4,5-bisphosphate 3-kinase catalytic subunit gamma isoform (Homo sapiens, UniProt P48736); assay: Inhibition of PI3K p110gamma in human basophil assessed as reduction in fMLP-induced basophil activation by flow cytometry analysis; type: tissue-based
In short: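 Basophil activation via fMLP (p110γ) in 25% serum or in isolated WBCs in low serum, with increasing compound concentrations. Anti-CD63-FITC/anti-CCR3-PE staining; ≥150 (25% serum) or ≥75 (low serum) CCR3-high basophils gated; % CD63-positive normalized to 0.3% DMSO vehicle; concentration corrected for reagent dilution.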

[6] = Oral bioavailability in rat at 5 mg/kg; type: ADME, organism-based; details: in vivo
Rattus norvegicus [7] = assay: Antiarthritic activity in po dosed Lewis rat model of Freund's incomplete adjuvant-induced arthritis administered for 7 days at 12 hrs interval starting from day 10 to day 16 post-immunization by microscopic analysis; type: functional; details: 168 h, time 7 day; in short: as §1
[8] = Selectivity index, ratio of IC50 for inhibition of human full length PI3K p110alpha/p85alpha to IC50 for inhibition of human full length PI3K p110delta/p85alpha
[9] = target: T1, Phosphatidylinositol 4,5-bisphosphate 3-kinase catalytic subunit delta isoform (Homo sapiens) (UniProt O00329); details: Blood, time 7.0 day
T1 sequence (whole entry): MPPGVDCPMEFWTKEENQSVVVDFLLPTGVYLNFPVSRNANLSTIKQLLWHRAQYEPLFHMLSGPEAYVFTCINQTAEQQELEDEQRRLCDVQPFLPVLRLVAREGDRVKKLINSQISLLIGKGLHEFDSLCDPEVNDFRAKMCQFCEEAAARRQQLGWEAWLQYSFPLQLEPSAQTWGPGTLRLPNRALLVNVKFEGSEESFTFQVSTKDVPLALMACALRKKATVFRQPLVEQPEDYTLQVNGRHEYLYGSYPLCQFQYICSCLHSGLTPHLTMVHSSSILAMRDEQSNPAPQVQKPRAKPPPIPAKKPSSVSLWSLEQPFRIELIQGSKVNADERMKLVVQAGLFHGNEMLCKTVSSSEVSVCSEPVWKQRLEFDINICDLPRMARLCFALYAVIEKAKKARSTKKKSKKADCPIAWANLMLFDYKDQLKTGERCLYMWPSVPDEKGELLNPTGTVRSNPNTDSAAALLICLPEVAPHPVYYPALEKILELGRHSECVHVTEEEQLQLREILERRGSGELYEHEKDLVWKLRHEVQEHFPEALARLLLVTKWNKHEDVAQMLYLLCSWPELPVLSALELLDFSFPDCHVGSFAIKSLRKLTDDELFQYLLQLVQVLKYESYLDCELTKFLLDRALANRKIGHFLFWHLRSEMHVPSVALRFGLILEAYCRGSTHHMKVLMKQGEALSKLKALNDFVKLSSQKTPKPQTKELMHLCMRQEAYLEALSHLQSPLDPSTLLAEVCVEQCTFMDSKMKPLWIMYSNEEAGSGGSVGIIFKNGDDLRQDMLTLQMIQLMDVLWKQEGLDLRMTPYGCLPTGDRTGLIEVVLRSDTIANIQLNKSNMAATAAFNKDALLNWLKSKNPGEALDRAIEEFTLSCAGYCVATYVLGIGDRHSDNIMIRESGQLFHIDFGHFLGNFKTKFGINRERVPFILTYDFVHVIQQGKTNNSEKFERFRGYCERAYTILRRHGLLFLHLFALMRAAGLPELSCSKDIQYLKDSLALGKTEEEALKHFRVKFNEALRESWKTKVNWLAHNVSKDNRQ

[10] = Terminal half life in cynomolgus monkey at 1 mg/kg, iv measured over 24 hrs by LC/MS/MS analysis; type: ADME, organism-based, Macaca fascicularis; details: in vivo, read-out: beta t1/2 (converted)
In short: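 Single intravenous dose of 1 mg/kg. Vehicles: rats and dogs 5% ethanol/55% PEG 400/40% water; cynomolgus monkeys 5% ethanol/22% PEG 400/73% water; rhesus monkeys 5% ethanol/25% PEG 400/70% water. Plasma concentration–time data gave Vss and iv half-life. Reported as mean ± SD, n = 3.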

[11] = target: Phosphatidylinositol 4,5-bisphosphate 3-kinase catalytic subunit alpha isoform (Mus musculus, UniProt P42337); assay: Inhibition of PI3K p110alpha in mouse embryonic fibroblast cells assessed as reduction in PDGF-induced AKT phosphorylation at S473 residue preincubated for 2 hrs followed by PDGF stimulation and measured after 10 mins; set-up: species or system MEF
In short: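 MEFs grown overnight in DMEM/15% FBS, starved 2 h in 0.1% FBS, treated 2 h with compound at various concentrations, then stimulated with PDGF (10 ng/mL) 10 min at 37 °C. Lysates probed for total Akt and phospho-Akt S473 by capillary immunoassay; geometric mean, triplicate.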

[12] = Clearance in cynomolgus monkey at 1 mg/kg, iv measured over 24 hrs by LC/MS/MS analysis; type: ADME, organism-based, Macaca fascicularis; details: in vivo
In short: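 Intravenous 1 mg/kg and oral 5 mg/kg doses. Vehicle: 5% ethanol/55% PEG 400/40% water for rats and dogs; 5% ethanol/22% PEG 400/73% water for cynomolgus; 5% ethanol/25% PEG 400/70% water for rhesus. Half-life and MRT from iv; mean ± SD, n = 3 per route.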

[13] = target: T2, Phosphatidylinositol 4,5-bisphosphate 3-kinase catalytic subunit delta isoform (Homo sapiens, UniProt O00329); assay: Inhibition of PI3K p110delta in human basophil assessed as reduction in anti-FCepsilonR1 mAb-stimulated basophil activation preincubated for 60 mins followed by anti-FCepsilonR1 mAb stimulation and measured after 25 mins by flow cytometry analysis
T2 sequence (O00329 whole entry): T1 sequence (whole entry)

Voltage-gated inwardly rectifying potassium channel KCNH2, sequence (Q12809 whole entry, canonical isoform): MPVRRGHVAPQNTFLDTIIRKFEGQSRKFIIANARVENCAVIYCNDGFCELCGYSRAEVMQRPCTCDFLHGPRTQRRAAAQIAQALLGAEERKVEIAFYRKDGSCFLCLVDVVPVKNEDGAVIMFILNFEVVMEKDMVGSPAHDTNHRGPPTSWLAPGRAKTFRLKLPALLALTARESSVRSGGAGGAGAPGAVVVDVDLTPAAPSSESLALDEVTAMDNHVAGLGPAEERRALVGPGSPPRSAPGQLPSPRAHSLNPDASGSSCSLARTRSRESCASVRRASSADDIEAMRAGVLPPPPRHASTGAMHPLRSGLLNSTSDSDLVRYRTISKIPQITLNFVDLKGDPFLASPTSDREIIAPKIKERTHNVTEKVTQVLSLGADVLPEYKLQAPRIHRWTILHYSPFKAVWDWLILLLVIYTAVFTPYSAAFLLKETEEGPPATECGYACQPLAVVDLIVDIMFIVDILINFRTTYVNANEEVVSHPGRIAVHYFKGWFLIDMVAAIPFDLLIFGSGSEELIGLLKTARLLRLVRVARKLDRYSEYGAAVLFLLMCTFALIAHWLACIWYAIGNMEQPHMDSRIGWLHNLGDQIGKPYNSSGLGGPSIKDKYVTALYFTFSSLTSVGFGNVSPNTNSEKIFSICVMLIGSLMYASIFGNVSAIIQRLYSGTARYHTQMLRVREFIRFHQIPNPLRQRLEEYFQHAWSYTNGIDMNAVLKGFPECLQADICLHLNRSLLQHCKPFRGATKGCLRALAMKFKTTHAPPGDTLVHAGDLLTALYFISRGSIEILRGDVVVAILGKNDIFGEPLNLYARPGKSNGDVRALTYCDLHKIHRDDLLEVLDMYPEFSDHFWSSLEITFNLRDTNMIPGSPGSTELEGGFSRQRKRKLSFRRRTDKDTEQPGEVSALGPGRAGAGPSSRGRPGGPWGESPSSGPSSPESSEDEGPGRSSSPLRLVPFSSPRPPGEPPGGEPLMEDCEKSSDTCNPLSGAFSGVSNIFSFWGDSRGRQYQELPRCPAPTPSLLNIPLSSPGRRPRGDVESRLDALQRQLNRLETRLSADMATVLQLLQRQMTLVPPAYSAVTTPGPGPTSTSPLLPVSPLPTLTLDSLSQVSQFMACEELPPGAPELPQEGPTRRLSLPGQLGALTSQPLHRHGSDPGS
Phosphatidylinositol 4,5-bisphosphate 3-kinase catalytic subunit beta isoform, sequence (P42338 whole entry, canonical isoform): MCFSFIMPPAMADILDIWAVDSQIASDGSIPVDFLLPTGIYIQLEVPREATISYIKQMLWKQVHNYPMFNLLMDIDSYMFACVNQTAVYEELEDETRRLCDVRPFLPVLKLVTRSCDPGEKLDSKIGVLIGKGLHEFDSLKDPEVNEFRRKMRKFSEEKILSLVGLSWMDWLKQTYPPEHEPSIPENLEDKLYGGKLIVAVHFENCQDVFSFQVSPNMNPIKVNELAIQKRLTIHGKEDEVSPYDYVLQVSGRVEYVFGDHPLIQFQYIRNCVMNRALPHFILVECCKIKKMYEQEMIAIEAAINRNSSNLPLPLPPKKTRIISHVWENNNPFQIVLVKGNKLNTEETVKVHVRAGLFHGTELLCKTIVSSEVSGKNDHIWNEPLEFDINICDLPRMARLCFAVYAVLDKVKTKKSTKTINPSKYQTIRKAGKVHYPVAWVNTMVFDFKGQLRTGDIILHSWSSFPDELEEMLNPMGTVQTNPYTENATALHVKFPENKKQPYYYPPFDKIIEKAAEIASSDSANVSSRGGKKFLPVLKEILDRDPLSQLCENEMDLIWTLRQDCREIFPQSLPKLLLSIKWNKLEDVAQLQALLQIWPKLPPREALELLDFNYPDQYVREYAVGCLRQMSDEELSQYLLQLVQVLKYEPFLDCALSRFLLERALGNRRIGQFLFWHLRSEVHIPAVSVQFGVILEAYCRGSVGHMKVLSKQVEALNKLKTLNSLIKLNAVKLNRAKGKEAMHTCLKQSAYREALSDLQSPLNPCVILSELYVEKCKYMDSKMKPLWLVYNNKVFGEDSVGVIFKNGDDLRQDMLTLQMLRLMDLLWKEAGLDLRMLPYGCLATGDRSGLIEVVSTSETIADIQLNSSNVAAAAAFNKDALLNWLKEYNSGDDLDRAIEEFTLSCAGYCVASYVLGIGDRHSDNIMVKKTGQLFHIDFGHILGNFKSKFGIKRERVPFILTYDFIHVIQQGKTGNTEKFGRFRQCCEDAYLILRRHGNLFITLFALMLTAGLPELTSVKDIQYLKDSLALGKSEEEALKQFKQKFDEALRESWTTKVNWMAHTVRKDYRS
Phosphatidylinositol 4,5-bisphosphate 3-kinase catalytic subunit alpha isoform, sequence (P42337 whole entry, canonical isoform): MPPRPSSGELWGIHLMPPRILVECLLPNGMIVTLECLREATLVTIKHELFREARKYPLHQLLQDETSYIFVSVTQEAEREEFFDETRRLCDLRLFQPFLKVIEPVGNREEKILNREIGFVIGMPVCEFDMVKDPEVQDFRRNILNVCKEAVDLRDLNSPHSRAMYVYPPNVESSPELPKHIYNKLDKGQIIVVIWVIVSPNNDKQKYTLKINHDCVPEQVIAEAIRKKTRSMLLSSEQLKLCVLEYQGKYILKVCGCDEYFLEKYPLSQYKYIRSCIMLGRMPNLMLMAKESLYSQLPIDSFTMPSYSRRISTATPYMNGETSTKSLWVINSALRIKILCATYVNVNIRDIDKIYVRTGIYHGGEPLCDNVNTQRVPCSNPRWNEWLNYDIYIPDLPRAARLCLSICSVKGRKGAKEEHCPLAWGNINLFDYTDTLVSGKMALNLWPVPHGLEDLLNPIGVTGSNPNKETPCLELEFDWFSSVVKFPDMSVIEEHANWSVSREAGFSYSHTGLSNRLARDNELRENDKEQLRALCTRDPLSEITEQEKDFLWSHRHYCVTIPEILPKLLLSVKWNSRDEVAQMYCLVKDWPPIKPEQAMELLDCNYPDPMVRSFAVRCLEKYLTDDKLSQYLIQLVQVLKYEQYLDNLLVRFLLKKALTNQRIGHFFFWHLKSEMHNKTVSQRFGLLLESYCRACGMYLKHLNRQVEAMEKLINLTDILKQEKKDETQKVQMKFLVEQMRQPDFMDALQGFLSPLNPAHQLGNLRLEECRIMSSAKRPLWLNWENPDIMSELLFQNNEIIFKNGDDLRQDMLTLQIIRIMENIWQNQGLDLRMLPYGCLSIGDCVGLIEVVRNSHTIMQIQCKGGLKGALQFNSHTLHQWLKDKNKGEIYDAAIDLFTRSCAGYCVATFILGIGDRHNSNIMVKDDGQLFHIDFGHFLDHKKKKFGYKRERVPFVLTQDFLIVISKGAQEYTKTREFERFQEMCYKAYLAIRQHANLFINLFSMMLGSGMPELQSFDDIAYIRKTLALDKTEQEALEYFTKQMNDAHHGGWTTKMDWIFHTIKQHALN
Phosphatidylinositol 4,5-bisphosphate 3-kinase catalytic subunit gamma isoform, sequence (P48736 whole entry, canonical isoform): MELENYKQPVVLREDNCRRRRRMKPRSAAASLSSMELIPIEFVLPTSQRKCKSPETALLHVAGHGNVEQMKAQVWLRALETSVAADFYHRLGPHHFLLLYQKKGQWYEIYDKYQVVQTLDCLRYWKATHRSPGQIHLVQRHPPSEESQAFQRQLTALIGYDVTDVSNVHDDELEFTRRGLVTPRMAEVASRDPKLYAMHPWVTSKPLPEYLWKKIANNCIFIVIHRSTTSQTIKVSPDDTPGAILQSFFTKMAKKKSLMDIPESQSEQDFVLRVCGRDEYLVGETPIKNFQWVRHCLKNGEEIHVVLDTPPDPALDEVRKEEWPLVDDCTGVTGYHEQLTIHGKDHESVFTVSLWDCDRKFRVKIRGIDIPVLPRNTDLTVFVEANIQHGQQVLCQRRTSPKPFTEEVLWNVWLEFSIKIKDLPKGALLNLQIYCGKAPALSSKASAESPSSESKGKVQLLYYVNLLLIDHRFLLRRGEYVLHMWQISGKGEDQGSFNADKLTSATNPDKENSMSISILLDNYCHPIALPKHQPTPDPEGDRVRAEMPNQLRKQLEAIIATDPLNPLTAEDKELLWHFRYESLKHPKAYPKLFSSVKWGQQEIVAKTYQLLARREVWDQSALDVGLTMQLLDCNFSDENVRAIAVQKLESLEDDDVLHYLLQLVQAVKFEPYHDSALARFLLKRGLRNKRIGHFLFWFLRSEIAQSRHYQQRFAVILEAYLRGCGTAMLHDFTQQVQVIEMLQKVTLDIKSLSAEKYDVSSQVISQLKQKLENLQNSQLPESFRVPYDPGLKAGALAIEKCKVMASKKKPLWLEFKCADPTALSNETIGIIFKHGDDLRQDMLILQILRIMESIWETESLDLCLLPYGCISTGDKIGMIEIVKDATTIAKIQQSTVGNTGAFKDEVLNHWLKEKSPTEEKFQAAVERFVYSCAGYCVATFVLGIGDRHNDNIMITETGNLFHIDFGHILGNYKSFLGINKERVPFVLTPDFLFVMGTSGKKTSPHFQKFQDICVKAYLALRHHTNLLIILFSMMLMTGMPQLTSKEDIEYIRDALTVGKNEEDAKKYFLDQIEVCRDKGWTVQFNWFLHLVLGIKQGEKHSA

In the case of `N#Cc1c(N)nc(N)nc1N[C@H](c1nc2c(F)ccc(Cl)c2c(=O)n1-c1cccnc1)C1CC1` [GS-9901], the “inhibition (INH)” value [1] is reported as “Not Active”, the EC50 [2] is reported as 42 nM and the Activity (Rattus norvegicus [3]) is reported as 48%. It also gave a Vd [4] of 0.83 L/kg, an EC50 [5] of 404 nM and a bioavailability [6] of 57%. The ED50 (Rattus norvegicus [7]) was 0.6 mg/kg, the Ratio IC50 [8] was 750 and the EC90 [9] was 21 nM. It also gave a half-life [10] of 2.89 h, an EC50 [11] of 1170 nM and a clearance [12] of 6.83 mL/min/kg. For the same compound, the EC50 [13] was 0.31 nM.
